Measurements taken from ChEMBL document CHEMBL2016568, “Bromophenols as inhibitors of protein tyrosine phosphatase 1B with antidiabetic properties” (Bioorg Med Chem Lett, 2012).
One block for each compound: values may come before it.

Assays:
[1] = target: T1, Tyrosine-protein phosphatase non-receptor type 1 (Homo sapiens) (UniProt P18031); assay: Inhibition of GST-tagged human recombinant PTB1B using pNPP as substrate at 20 ug/ml after 3 mins
T1 sequence (whole entry): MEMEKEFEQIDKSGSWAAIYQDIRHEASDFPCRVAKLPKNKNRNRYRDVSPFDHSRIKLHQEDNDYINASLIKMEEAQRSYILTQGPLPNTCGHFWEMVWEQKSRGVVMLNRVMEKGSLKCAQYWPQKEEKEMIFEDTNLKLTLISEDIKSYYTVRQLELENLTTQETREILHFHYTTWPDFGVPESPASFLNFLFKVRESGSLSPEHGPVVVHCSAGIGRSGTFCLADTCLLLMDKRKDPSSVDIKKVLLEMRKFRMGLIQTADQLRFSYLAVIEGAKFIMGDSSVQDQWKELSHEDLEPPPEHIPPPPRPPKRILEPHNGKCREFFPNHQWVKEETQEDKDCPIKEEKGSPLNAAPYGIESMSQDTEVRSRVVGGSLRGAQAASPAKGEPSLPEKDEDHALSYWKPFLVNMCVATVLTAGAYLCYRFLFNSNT

[2] = target: T1, Tyrosine-protein phosphatase non-receptor type 1 (Homo sapiens); assay: Inhibition of GST-tagged human recombinant PTB1B using pNPP as substrate at 5 ug/ml after 3 mins
[3] = target: T2, Tyrosine-protein phosphatase non-receptor type 1 (Homo sapiens, UniProt P18031); assay: Inhibition of GST-tagged human recombinant PTB1B using pNPP as substrate after 3 mins
T2 sequence (P18031 whole entry): T1 sequence (whole entry)

[4] = target: T3, Tyrosine-protein phosphatase non-receptor type 2 (Homo sapiens, UniProt P17706); assay: Inhibition of TCPTP after 3 mins
T3 sequence (P17706 whole entry): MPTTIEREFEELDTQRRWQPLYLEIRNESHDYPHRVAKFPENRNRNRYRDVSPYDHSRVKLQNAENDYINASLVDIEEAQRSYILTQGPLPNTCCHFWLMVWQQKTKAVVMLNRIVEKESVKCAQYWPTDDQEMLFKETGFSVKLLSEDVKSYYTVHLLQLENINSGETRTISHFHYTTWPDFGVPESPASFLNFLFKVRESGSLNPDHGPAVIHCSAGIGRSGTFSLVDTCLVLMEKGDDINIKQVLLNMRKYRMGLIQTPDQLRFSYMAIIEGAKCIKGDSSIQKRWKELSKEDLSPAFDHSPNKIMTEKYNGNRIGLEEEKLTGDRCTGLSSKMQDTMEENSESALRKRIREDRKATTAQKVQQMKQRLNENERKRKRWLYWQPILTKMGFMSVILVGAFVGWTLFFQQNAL
In short: (§1)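 Selectivity assays run in the same system as PTP1B. Enzyme and inhibitor preincubated 3 min at 4 °C, then the reaction started by adding substrate. OMFP used as substrate for SHP1, SHP2 and LAR. IC50 derived by Hill-equation fit of percent inhibition against inhibitor concentration.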

[5] = target: T4, Tyrosine-protein phosphatase non-receptor type 11 (Homo sapiens, UniProt Q06124); assay: Inhibition of SHP2 using OMFP as substrate after 3 mins; in short: as §1
T4 sequence (Q06124 whole entry): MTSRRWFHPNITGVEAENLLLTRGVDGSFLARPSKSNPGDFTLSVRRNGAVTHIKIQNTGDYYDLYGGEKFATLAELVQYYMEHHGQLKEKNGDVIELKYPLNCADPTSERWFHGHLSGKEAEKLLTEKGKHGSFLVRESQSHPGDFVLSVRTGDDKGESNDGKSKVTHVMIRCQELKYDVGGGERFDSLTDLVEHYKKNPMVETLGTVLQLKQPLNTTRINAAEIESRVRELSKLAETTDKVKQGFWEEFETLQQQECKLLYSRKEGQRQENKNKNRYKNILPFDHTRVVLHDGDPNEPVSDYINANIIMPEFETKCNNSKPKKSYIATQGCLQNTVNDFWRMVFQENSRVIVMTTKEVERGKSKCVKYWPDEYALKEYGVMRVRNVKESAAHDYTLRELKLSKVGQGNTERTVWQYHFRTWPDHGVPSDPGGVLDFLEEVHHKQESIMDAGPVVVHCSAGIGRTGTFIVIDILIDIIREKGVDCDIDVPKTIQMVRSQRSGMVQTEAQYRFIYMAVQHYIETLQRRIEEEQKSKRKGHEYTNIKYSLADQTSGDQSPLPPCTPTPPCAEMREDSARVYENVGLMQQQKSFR

[6] = target: Tyrosine-protein phosphatase non-receptor type 6 (Homo sapiens, UniProt P29350); assay: Inhibition of SHP1 using OMFP as substrate after 3 mins; in short: as §1
Chain of Tyrosine-protein phosphatase non-receptor type 6 (P29350 whole entry): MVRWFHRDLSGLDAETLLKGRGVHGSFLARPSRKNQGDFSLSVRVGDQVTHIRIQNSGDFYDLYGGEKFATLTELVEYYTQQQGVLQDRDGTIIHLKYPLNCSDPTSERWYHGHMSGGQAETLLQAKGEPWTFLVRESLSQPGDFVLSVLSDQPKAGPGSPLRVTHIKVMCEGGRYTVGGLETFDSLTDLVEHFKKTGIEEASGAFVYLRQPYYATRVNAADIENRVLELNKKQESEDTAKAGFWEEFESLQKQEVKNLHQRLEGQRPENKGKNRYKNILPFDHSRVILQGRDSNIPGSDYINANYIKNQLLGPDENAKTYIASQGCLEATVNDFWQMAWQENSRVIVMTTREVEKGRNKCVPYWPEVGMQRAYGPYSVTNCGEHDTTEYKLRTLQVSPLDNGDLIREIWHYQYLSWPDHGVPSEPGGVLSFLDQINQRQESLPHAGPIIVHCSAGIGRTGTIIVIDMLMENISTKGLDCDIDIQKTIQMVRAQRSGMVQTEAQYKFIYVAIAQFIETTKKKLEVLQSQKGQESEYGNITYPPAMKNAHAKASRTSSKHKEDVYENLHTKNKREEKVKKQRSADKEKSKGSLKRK

[7] = target: Receptor-type tyrosine-protein phosphatase F (Homo sapiens, UniProt P10586); assay: Inhibition of LAR using OMFP as substrate after 3 mins; in short: as §1
Chain of Receptor-type tyrosine-protein phosphatase F (P10586 whole entry): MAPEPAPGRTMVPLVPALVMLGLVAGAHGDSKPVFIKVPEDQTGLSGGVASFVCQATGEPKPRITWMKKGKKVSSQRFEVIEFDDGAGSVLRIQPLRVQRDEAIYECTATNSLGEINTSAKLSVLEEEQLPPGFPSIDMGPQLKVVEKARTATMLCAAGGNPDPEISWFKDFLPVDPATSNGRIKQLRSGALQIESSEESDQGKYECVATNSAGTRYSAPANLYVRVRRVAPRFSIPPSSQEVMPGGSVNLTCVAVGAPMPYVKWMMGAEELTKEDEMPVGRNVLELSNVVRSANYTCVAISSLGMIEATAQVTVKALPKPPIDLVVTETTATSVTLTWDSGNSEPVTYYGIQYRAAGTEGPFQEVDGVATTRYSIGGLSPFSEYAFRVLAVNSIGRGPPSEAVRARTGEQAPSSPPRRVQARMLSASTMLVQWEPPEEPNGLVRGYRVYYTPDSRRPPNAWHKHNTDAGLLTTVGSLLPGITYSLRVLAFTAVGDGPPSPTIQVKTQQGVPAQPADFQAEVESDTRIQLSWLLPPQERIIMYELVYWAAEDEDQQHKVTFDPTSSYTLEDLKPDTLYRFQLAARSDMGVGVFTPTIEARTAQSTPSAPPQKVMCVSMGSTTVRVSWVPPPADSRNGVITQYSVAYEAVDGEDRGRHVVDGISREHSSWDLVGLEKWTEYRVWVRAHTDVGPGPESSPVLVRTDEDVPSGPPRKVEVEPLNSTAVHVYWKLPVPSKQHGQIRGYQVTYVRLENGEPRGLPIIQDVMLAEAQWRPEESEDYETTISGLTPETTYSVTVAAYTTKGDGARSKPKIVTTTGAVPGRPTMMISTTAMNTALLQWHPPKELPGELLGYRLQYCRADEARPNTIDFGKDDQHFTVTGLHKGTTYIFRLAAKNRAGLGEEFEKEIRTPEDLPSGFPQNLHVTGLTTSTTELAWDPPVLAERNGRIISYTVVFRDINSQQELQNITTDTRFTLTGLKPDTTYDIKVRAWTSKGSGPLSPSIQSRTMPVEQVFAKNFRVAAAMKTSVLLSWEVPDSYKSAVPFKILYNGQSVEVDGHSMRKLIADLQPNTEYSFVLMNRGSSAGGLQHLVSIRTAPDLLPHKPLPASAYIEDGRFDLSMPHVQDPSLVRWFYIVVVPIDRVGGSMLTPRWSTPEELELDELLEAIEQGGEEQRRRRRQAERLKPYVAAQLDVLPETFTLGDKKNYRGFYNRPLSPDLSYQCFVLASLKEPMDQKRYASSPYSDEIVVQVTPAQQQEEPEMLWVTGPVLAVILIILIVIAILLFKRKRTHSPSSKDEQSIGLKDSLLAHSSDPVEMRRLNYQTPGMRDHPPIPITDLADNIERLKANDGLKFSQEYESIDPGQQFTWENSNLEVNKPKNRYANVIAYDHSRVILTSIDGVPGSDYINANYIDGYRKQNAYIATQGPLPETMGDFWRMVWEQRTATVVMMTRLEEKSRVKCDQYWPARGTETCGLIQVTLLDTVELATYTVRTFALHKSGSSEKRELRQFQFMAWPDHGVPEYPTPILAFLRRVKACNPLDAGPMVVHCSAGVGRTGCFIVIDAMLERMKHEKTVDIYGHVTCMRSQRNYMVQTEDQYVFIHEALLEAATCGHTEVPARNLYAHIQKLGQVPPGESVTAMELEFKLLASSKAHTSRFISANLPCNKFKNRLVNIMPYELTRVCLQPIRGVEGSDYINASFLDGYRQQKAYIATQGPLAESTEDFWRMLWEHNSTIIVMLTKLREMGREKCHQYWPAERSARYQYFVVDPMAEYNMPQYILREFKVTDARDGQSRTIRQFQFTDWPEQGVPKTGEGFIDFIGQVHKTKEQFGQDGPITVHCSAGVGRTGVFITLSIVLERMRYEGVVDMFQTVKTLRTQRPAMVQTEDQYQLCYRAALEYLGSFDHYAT

Mus musculus [8] = assay: Antihyperglycemic activity in C57BL/Ks db/db mouse assessed as reduction of plasma glucose level at 50 mg/kg, po after 2 to 6 weeks by glucometer relative to control; format: functional; set-up: scale not given: the % may be the effect or the level left
In short: (§2)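 db/db mice (C57BL/Ks, 10 weeks old, n = 8 per group) given compound orally in 0.5% sodium carboxymethyl cellulose for six weeks, with a vehicle model group. Postprandial blood glucose read weekly by glucometer. Baseline, 2-week and 6-week values given as mean ± SD. Percent decrease reported at 6 weeks, with statistics against the model group.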

Mus musculus [9] = assay: Antihyperglycemic activity in C57BL/Ks db/db mouse assessed as reduction of plasma glucose level at 25 mg/kg, po after 2 to 6 weeks by glucometer relative to control; format: functional; set-up: scale not given: the % may be the effect or the level left; in short: as §2
Mus musculus [10] = assay: Antihyperglycemic activity in C57BL/Ks db/db mouse assessed as reduction of glycosylated hemoglobin level using HbA1c reagent at 50 mg/kg, po after 2 to 6 weeks relative to control; format: functional; set-up: scale not given: the % may be the effect or the level left
In short: (§3)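 HbA1c measured in C57BL/Ks db/db mice (n = 8 per group, 10 weeks old at start). Mice received oral doses suspended in 0.5% sodium carboxymethyl cellulose for six weeks, alongside a vehicle-treated model group. Results given as mean ± SD, compared against the model group.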

Mus musculus [11] = assay: Antihyperglycemic activity in C57BL/Ks db/db mouse assessed as reduction of glycosylated hemoglobin level using HbA1c reagent at 25 mg/kg, po after 2 to 6 weeks relative to control; format: functional; set-up: scale not given: the % may be the effect or the level left; in short: as §3
Mus musculus [12] = assay: Antidyslipidemic activity in C57BL/Ks db/db mouse assessed as reduction of triacylglycerol level at 50 mg/kg, po after 2 weeks (reference value: 1.24 +/- 0.12 mmol/L); format: functional
Mus musculus [13] = assay: Antidyslipidemic activity in C57BL/Ks db/db mouse assessed as reduction of triacylglycerol level at 25 mg/kg, po after 2 weeks (reference value: 1.24 +/- 0.12 mmol/L); format: functional
Mus musculus [14] = assay: Antidyslipidemic activity in C57BL/Ks db/db mouse assessed as reduction of triacylglycerol level at 50 mg/kg, po after 6 weeks (reference value: 1.56 +/- 0.17 mmol/L); format: functional
Mus musculus [15] = assay: Antidyslipidemic activity in C57BL/Ks db/db mouse assessed as reduction of triacylglycerol level at 25 mg/kg, po after 6 weeks (reference value: 1.56 +/- 0.17 mmol/L); format: functional
Mus musculus [16] = assay: Antidyslipidemic activity in C57BL/Ks db/db mouse assessed as reduction of total cholesterol level at 50 mg/kg, po after 2 weeks (reference value: 9.8 +/- 0.7 mmol/L); format: functional
Mus musculus [17] = assay: Antidyslipidemic activity in C57BL/Ks db/db mouse assessed as reduction of total cholesterol level at 25 mg/kg, po after 2 weeks (reference value: 9.8 +/- 0.7 mmol/L); format: functional
Mus musculus [18] = assay: Antidyslipidemic activity in C57BL/Ks db/db mouse assessed as reduction of total cholesterol level at 50 mg/kg, po after 6 weeks (reference value: 9.2 +/- 1.2 mmol/L); format: functional
Mus musculus [19] = assay: Antidyslipidemic activity in C57BL/Ks db/db mouse assessed as reduction of total cholesterol level at 25 mg/kg, po after 6 weeks (reference value: 9.2 +/- 1.2 mmol/L); format: functional
Homo sapiens [20] = species: Homo sapiens; assay: Selectivity ratio of IC50 for TCPTP to IC50 for GST-tagged human recombinant PTB1B
Homo sapiens [21] = species: Homo sapiens; assay: Selectivity ratio of IC50 for SHP2 to IC50 for GST-tagged human recombinant PTB1B
Homo sapiens [22] = species: Homo sapiens; assay: Selectivity ratio of IC50 for SHP1 to IC50 for GST-tagged human recombinant PTB1B
Homo sapiens [23] = species: Homo sapiens; assay: Selectivity ratio of IC50 for LAR to IC50 for GST-tagged human recombinant PTB1B
Mus musculus [24] = assay: Toxicity in C57BL/Ks db/db mouse at 25 to 50 mg/kg, po after 2 to 6 weeks; format: organism-based; set-up: route oral; conditions: in vivo

Compound: Oc1cc(Br)c(Cc2cc(O)c(O)c(Br)c2Br)cc1O
inhibition [1]: 40.5%

Compound: Oc1cc(Cc2cc(O)c(O)c(Br)c2Br)c(Br)c(Br)c1O
inhibition [1]: 91.3%
inhibition [2]: 38.9%
IC50 [3]: 2420 nM

Compound: COc1cc(Br)c(Cc2cc(OC)c(OC)c(Br)c2Br)cc1OC
inhibition [1]: 52.5%
inhibition [2]: 40.2%

Compound: COc1cc(C(=O)c2cc(OC)c(OC)c(Br)c2Br)c(Br)c(Br)c1OC
inhibition [1]: 21.4%

Compound: Oc1c(O)c(Br)c(Cc2c(Br)c(O)c(O)c(Br)c2Br)c(Br)c1Br
inhibition [1]: 101%
inhibition [2]: 86.7%
IC50 [3]: 680 nM
IC50 [4]: > 50000 nM
IC50 [5]: > 50000 nM
IC50 [6]: > 50000 nM
IC50 [7]: > 50000 nM
Activity (Mus musculus [8]): 40.4%
Activity (Mus musculus [9]): 33.5%
Activity (Mus musculus [10]): 3.05%
Activity (Mus musculus [11]): 3.05%
Activity (Mus musculus [12]): 1.28 mmol/L
Activity (Mus musculus [13]): 1.2 mmol/L
Activity (Mus musculus [14]): 1.51 mmol/L
Activity (Mus musculus [15]): 1.45 mmol/L
Activity (Mus musculus [16]): 7.1 mmol/L
Activity (Mus musculus [17]): 8.3 mmol/L
Activity (Mus musculus [18]): 8.4 mmol/L
Activity (Mus musculus [19]): 9.1 mmol/L
Ratio IC50 (Homo sapiens [20]): > 70
Ratio IC50 (Homo sapiens [21]): > 70
Ratio IC50 (Homo sapiens [22]): > 70
Ratio IC50 (Homo sapiens [23]): > 70
Activity (Mus musculus [24]): Non-toxic

Compound: COc1cc(Cc2cc(OC)c(OC)c(Br)c2Br)c(Br)c(Br)c1OC
inhibition [1]: 60.4%
inhibition [2]: 28.9%

Compound: Oc1ccc(Cc2ccc(O)c(O)c2)cc1O
inhibition [1]: 9.27%

Compound: O=C(c1cc(O)c(O)c(Br)c1Br)c1c(Br)c(O)c(O)c(Br)c1Br
inhibition [1]: 95.1%
inhibition [2]: 72.1%
IC50 [3]: 2450 nM

Compound: Oc1cc(Cc2c(Br)c(O)c(O)c(Br)c2Br)c(Br)c(Br)c1O
inhibition [1]: 92.3%
inhibition [2]: 45.3%

Further lines, results first:

inhibition [1]: 33.6%
Compound: COc1cc(Br)c(Cc2cc(OC)c(OC)cc2Br)cc1OC

inhibition [1]: 38.4%
Compound: COc1ccc(Cc2ccc(OC)c(OC)c2)cc1OC

inhibition [1]: 2.72%
Compound: COc1ccc(C(=O)c2ccc(OC)c(OC)c2)cc1OC

inhibition [1]: 33.6%
Compound: COc1cc(Br)c(C(=O)c2cc(OC)c(OC)cc2Br)cc1OC

inhibition [1]: 13%
Compound: COc1ccc(C(=O)c2cc(OC)c(OC)cc2Br)cc1OC
